Hits are enriched below; roughly 2.5% of the tested compounds scored in any of these assays.
PG9 Ab binder = PG9 antibody binding by small molecule | TR-FRET gp120-PG9 antibody binding | inhibition, % at 6.7 µM | AID 624416 | actives 0.43% (n = 360,000); in the data active = inhibition above about 8.5%
MC4R antag cAMP = human MC4R antagonism in cAMP assay. MC4R-expressing cells, MTII-stimulated cAMP, LANCE TR-FRET. inhibition, % at 6.5 µM. P32245. actives 0.48% (n = 360,000);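 active = inhibition above its plate's cutoff, the mean of tested wells on that plate plus 3 SD, cut at about 29% in these data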;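 note: 0% = Melanotan II alone and 100% = Melanotan II plus saturating MCL0020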
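Material: U2OS-MC4R stable cell line | Reagent: Melanotan II challenge after compound preincubation | Doses: One concentration, 6.5 µM nominal | Incubation: 30-min compound preincubation, 1-h Melanotan II challenge, 1-h detection, room temperature | Signal: TR-FRET cAMP assay | Replicates: One well per compound, no replicates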
MC4R ag barr = activates human MC4R beta-arrestin recruitment | P32245 | U2OS MC4R beta-arrestin complementation, luminescence; percent of melanotan II response, DMSO zero | activation, % at 8.9 µM | actives 0.98% (n = 360,000);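 active = activation above a per-plate cutoff, the mean activation of sample wells on that plate plus 3 SD, cut at about 8% in these data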
NTR1 agonist = activates human neurotensin receptor 1; actives 0.17% (n = 330,000); P30989; NTR1-U2OS beta-arrestin-GFP spot imaging, agonist mode; activation, % at 20 µM;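 active = activation at or above 40% of the spot to cytoplasm intensity ratio, with at least 20 cells analyzed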;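 note: 0% = DMSO without peptide and 100% = 100 nM NTR1 peptide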
Rev-erbA mod = Rev-erb alpha (human) modulation; activity, % at 10 µM; AID 1259318; P20393; Rev-erbα–FITC-DNA binding, fluorescence polarization, 90 min; actives 0.79% (n = 370,000);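 active = activity above about 14%, limit read from the data; passing the limit was not always enough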;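 note: 0% = DMSO wells with 35 nM protein and 100% = DMSO wells with 750 nM protein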
MC4R barr conf = human MC4R beta-arrestin agonism confirmation; AID 602192; U2OS MC4R beta-arrestin recruitment, luminescence; scaled DMSO 0%, Melanotan II 100%; actives 31% (n = 2,400); activation, % at 8.9 µM; shares compounds with MC4R ag barr;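 active = mean activation across replicates above the hit cutoff set in the earlier primary screen, cut at about 8% in these data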
MOR DOR agonist = counter-screen for MC4R agonists: agonists of mu-delta opioid heterodimer | shares compounds with MC4R ag barr | activation, % at 9.2 µM | AID 602194 | U2OS PathHunter beta-arrestin, beta-gal luminescence; percent of deltorphin B response, DMSO zero | actives 5.8% (n = 2,400);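 active = mean activation across replicates exceeds the hit threshold derived in the earlier primary screen, cut at about 18% in these data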;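 note: 100% = deltorphin B at 0.9 µM final and 0% = DMSO alone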
Target sequence (P35372 whole entry, looked up): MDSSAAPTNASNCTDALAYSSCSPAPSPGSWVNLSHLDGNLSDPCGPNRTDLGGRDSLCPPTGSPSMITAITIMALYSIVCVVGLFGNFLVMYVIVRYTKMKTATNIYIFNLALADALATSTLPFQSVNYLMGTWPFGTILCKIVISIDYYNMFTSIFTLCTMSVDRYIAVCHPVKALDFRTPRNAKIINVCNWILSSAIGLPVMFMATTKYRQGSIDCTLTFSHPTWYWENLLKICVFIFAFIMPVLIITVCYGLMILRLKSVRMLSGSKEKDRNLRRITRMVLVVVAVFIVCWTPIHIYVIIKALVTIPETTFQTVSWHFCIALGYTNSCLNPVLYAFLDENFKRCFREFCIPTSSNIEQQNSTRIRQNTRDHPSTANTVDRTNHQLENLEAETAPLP
Target sequence (P41143 whole entry, looked up): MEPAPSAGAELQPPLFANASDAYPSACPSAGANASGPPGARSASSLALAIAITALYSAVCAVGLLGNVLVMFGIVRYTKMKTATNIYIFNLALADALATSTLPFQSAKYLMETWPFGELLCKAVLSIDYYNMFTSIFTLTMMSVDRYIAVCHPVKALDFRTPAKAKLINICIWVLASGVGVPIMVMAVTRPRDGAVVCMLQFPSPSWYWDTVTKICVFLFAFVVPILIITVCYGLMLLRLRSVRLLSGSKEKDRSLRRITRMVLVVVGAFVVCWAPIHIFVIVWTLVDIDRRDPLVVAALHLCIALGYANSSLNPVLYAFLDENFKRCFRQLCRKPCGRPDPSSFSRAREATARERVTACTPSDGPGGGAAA
Active calls of the source: *; . = no result shown.

SMILES	PG9 Ab binder	MC4R antag cAMP	MC4R ag barr	NTR1 agonist	Rev-erbA mod	MC4R barr conf	MOR DOR agonist
O=C(NCc1csc2ccccc12)Nc1cc(Cl)cc(Cl)c1	-2	14	16*	1	0	-1	4
COc1cccc(-c2cc(C(=O)Nc3ccc4c(c3)OCO4)no2)c1	-1	-7	16*	1	-2	3	10
Cc1ccc2c(c1)C(CS(=O)(=O)NCC(C)C)NC2 (stereo unspecified)	.	.	.	.	-6	.	.
Cc1cc(/C=N/n2cnnc2)c(C)n1-c1ccc(OCc2ccc(Cl)cc2Cl)cc1	.	-17	14*	10	.	5	5
N#Cc1cn(-c2ccccc2)nc1-c1ccccc1	-1	0	12*	1	3	-1	9
O=C(N/N=C/c1ccc(F)cc1)c1cccc(NC(=O)c2ccc(F)cc2)c1	-1	0	42*	3	-6	2	2
CC(C)Oc1ccc(CN2CCCC(CO)(Cc3ccccc3)C2)cc1CO (stereo unspecified)	-1	5	0	-1	2	.	.
CCN(CC)C(=O)CC[C@H]1CC[C@]2(CCCN(C(=O)C(C)(C)C)C2)O1	.	.	.	.	-5	.	.
C[C@H]1C2CC(OC(=O)Nc3cccc(C(F)(F)F)c3)C(C2)[C@H]2CCCCN21 (stereo partly specified)	.	.	.	.	-2	.	.
CC(=O)c1c(C)[nH]c(C(=O)OCC(=O)Nc2ccc([N+](=O)[O-])cc2Cl)c1C	0	8	28*	2	-8	2	16
CCN1CCN(C2=CC3=CC(=C(C#N)C#N)CCC3CC2)CC1 (stereo unspecified)	.	-8	3	.	.	.	.
CCn1c(SCc2ccc(Cl)cc2)nc2nc3c(cc2c1=O)CCCC3	-1	-5	0	13	0	.	.
CC(C)CNc1cccc2c1S(=O)(=O)N(Cc1cn(Cc3cccc(F)c3)nn1)Cc1ccccc1O2	.	.	.	.	6	.	.
CCC1S/C(=N/N=C/c2cccs2)NC1=O (stereo unspecified)	-1	-1	-1	0	4	.	.
CCOC(=O)c1[nH]c2ccc(Cl)cc2c1NC(=O)/C=C/c1ccc2c(c1)OCO2	-1	-2	38*	10	1	3	4
CCCCCc1ccc(OCCCC[n+]2ccccc2)c(CCCCC)c1	.	16	10*	2	.	8.3*	2
O=C(CSc1nc2ccccc2s1)Nc1ccc2c(c1)oc1ccccc12	2	4	17*	6	-2	5	4
COCC(=O)Nc1ccc2c(c1)C(=O)N(C)[C@@H]1CC[C@@H](CC(=O)OC)O[C@H]1CO2	.	.	.	.	-2	.	.
O=C(COC(=O)/C=C/c1cccs1)Nc1ccc2ccccc2c1	1	7	16*	2	2	3	7
CCN=C1NC(c2ccc(C(F)(F)F)cc2)C(C(=O)OC)=C(C)N1Cc1ccccc1C(F)(F)F (stereo unspecified)	1	.	.	.	-6	.	.
C=CCn1c(SCC(=O)Nc2ncc(Cc3ccc(C)c(Cl)c3)s2)nnc1-c1ccncc1	0	4	30*	5	0	16*	3
COc1cc(OC)cc(-c2sc3ccc(OC)cc3c2C#CC2(N)CCCCC2)c1	-1	18	21*	12	-2	14*	6
OC1OC2COC(c3ccccc3)OC2C(O)C1O (stereo unspecified)	1	.	.	.	-1	.	.
CCC(C)(C)c1ccc(OCCCC[n+]2ccccc2)c(C(C)(C)CC)c1	0	13	12*	8	16	12*	6
O=C(Nc1cnn(Cc2ccc(Cl)cc2Cl)c1)c1cc(-c2cccs2)on1	-3	-1	21*	13	-4	2	4
SMILES	PG9 Ab binder	MC4R antag cAMP	MC4R ag barr	NTR1 agonist	Rev-erbA mod	MC4R barr conf	MOR DOR agonist
O=C(CC(=O)c1cc(Cl)ccc1O)c1ccccc1	0	-3	2	15	4	.	.
O=S1(=O)c2c(cccc2N2CC[C@@H](O)C2)O[C@H]2CCN1C2	.	.	.	.	-2	.	.
COc1ccc(Cc2nnc(NC(=O)Nc3ccccc3F)s2)cc1OC	-1	-2	14*	3	6	4	6
CN(C)CCOc1ccc(-c2c(-c3ccsc3)sc3ccccc23)cc1	-2	12	13*	5	-1	23*	9
O=C(CSc1ccc(F)cc1)Nc1ccc(C2SCCS2)cc1	-1	11	10*	1	-6	0	2
COc1ccc(N2C(=S)N=C(Nc3cccc(C)c3)C23CCCCC3)cc1	-1	5	24*	2	-1	9.6*	8
COC(=O)c1ccc(C2C(C(=O)c3cc4ccccc4o3)=C(O)C(=O)N2c2cc(C)on2)cc1 (stereo unspecified)	4	12	-2	0	3	.	.
O=C(Nc1ccc(Cl)cc1)N1CCC(c2nc(-c3cccs3)no2)CC1	1	6	-1	2	0	.	.
NC(Cc1ccc(C(F)(F)F)cc1)c1csc(NC(=O)Nc2ccccc2)n1 (stereo unspecified)	1	1	19*	.	6	19*	13
O=C(NCCCc1ccccc1)[C@H](Cc1ccccc1)NC1(C(=O)NCCc2c[nH]c3ccccc23)CCOCC1	.	.	.	.	4	.	.
O=C(NCCc1ccccc1)[C@@H]1CC=C[C@@H]2CCN(Cc3ccc(Cl)c(Cl)c3)C(=O)[C@@H]21	-1	-3	12*	3	-3	9.3*	8
COc1ccc(C=CC(=O)c2ccc([N+](=O)[O-])cc2)cc1	1	-4	2	.	-11	.	.
O=C(Nc1nc2c(Cl)cccc2s1)c1ccc([N+](=O)[O-])o1	-2	13	1	7	-10	.	.
C=CCNC(=S)NNc1nc2c(c(=O)[nH]1)C1(CCCCC1)Cc1ccccc1-2	-1	6	15*	25	1	-3	6
COC(=O)C1CN(Cc2cn(Cc3ccc(F)cc3)nn2)CCS(=O)(=O)N1Cc1ccccc1 (stereo unspecified)	.	.	.	.	-7	.	.
Cc1ccc(C(C2=C(O)CC(C)(C)CC2=O)C2C(=O)CC(C)(C)CC2=O)s1 (stereo unspecified)	0	13	-1	5	0	.	.
O=C(CSc1nc2ccccc2o1)Nc1nc2c(s1)CCCC2	-1	-3	-2	.	1	.	.
CCCC(=O)OC12CCCN(C1)/C(=C/c1ccc(Cl)cc1)C2 (stereo unspecified)	.	.	.	.	-3	.	.
COCC(=O)N(C)[C@H]1C[C@H]2c3[nH]c4c(-c5ccc6c(c5)OCO6)cccc4c3CCN2C(=O)[C@H]1[C@H](C)O	.	.	.	.	4	.	.
CC(=O)N1CCc2c1cccc2S(=O)(=O)NC(CC(C)C)C(=O)Nc1ccccc1C (stereo unspecified)	.	.	.	.	1	.	.

Screening results deposited in PubChem BioAssay by several laboratories.
